Test results: ChEMBL document CHEMBL1629465, “Efficient synthesis of novel 1,2,4-triazole fused acyclic and 21-28 membered macrocyclic and/or lariat macrocyclic oxaazathia crown compounds with potential antimicrobial activity” (2010)

Assays:
Assay type in all cases: functional
Details in all cases: read-out: DIZ
Candida albicans [1] = experiment: Antimicrobial activity against Candida albicans RCMB 005003 at 5 mg/ml by agar diffusion technique
In short: (§1)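 Agar well diffusion. Test compounds and reference standard drugs were diluted to 5.0, 2.5 and 1.0 mg/mL and applied to 0.6 cm wells. Inhibition zone beyond the control was scored as 0 (no inhibition), + (0.1–0.5 cm), ++ (0.6–1.0 cm) or +++ (1.0–1.5 cm).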

Aspergillus fumigatus [2] = experiment: Antimicrobial activity against Aspergillus fumigatus RCMB 002008 at 1 mg/ml by agar diffusion technique; in short: as §1
Staphylococcus aureus [3] = experiment: Antimicrobial activity against Staphylococcus aureus RCMB 106001 at 2.5 mg/ml by agar diffusion technique; in short: as §1
Bacillus subtilis [4] = experiment: Antimicrobial activity against Bacillus subtilis RCMB 101001 at 5 mg/ml by agar diffusion technique; in short: as §1
[5] = tested on: Syncephalastrum racemosum; experiment: Antimicrobial activity against Syncephalastrum racemosum RCMB 016001 at 1 mg/ml by agar diffusion technique; in short: as §1
Pseudomonas aeruginosa [6] = experiment: Antimicrobial activity against Pseudomonas aeruginosa RCMB 102002 at 5 mg/ml by agar diffusion technique; in short: as §1
Penicillium italicum [7] = experiment: Antimicrobial activity against Penicillium italicum RCMB 001018 at 1 mg/ml by agar diffusion technique; in short: as §1
[8] = tested on: Syncephalastrum racemosum; experiment: Antimicrobial activity against Syncephalastrum racemosum RCMB 016001 at 5 mg/ml by agar diffusion technique; in short: as §1
Staphylococcus aureus [9] = experiment: Antimicrobial activity against Staphylococcus aureus RCMB 106001 at 5 mg/ml by agar diffusion technique; in short: as §1
Staphylococcus aureus [10] = experiment: Antimicrobial activity against Staphylococcus aureus RCMB 106001 at 1 mg/ml by agar diffusion technique; in short: as §1
Pseudomonas aeruginosa [11] = experiment: Antimicrobial activity against Pseudomonas aeruginosa RCMB 102002 at 1 mg/ml by agar diffusion technique; in short: as §1
Candida albicans [12] = experiment: Antimicrobial activity against Candida albicans RCMB 005003 at 1 mg/ml by agar diffusion technique; in short: as §1
Penicillium italicum [13] = experiment: Antimicrobial activity against Penicillium italicum RCMB 001018 at 2.5 mg/ml by agar diffusion technique; in short: as §1
Escherichia coli [14] = experiment: Antimicrobial activity against Escherichia coli RCMB 103001 at 2.5 mg/ml by agar diffusion technique; in short: as §1
Aspergillus fumigatus [15] = experiment: Antimicrobial activity against Aspergillus fumigatus RCMB 002008 at 2.5 mg/ml by agar diffusion technique; in short: as §1
Pseudomonas aeruginosa [16] = experiment: Antimicrobial activity against Pseudomonas aeruginosa RCMB 102002 at 2.5 mg/ml by agar diffusion technique; in short: as §1
Bacillus subtilis [17] = experiment: Antimicrobial activity against Bacillus subtilis RCMB 101001 at 2.5 mg/ml by agar diffusion technique; in short: as §1
Escherichia coli [18] = experiment: Antimicrobial activity against Escherichia coli RCMB 103001 at 1 mg/ml by agar diffusion technique; in short: as §1
Aspergillus fumigatus [19] = experiment: Antimicrobial activity against Aspergillus fumigatus RCMB 002008 at 5 mg/ml by agar diffusion technique; in short: as §1
[20] = tested on: Syncephalastrum racemosum; experiment: Antimicrobial activity against Syncephalastrum racemosum RCMB 016001 at 2.5 mg/ml by agar diffusion technique; in short: as §1
Bacillus subtilis [21] = experiment: Antimicrobial activity against Bacillus subtilis RCMB 101001 at 1 mg/ml by agar diffusion technique; in short: as §1
Candida albicans [22] = experiment: Antimicrobial activity against Candida albicans RCMB 005003 at 2.5 mg/ml by agar diffusion technique; in short: as §1
Escherichia coli [23] = experiment: Antimicrobial activity against Escherichia coli RCMB 103001 at 5 mg/ml by agar diffusion technique; in short: as §1
Penicillium italicum [24] = experiment: Antimicrobial activity against Penicillium italicum RCMB 001018 at 5 mg/ml by agar diffusion technique; in short: as §1

SMILES	zone of inhibition at 5000 µg/mL (Candida albicans [1])	zone of inhibition at 1000 µg/mL (Aspergillus fumigatus [2])	zone of inhibition at 2500 µg/mL (Staphylococcus aureus [3])	zone of inhibition at 5000 µg/mL (Bacillus subtilis [4])	zone of inhibition at 1000 µg/mL [5]	zone of inhibition at 5000 µg/mL (Pseudomonas aeruginosa [6])	zone of inhibition at 1000 µg/mL (Penicillium italicum [7])	zone of inhibition at 5000 µg/mL [8]	zone of inhibition at 5000 µg/mL (Staphylococcus aureus [9])	zone of inhibition at 1000 µg/mL (Staphylococcus aureus [10])	zone of inhibition at 1000 µg/mL (Pseudomonas aeruginosa [11])	zone of inhibition at 1000 µg/mL (Candida albicans [12])	zone of inhibition at 2500 µg/mL (Penicillium italicum [13])	zone of inhibition at 2500 µg/mL (Escherichia coli [14])	zone of inhibition at 2500 µg/mL (Aspergillus fumigatus [15])	zone of inhibition at 2500 µg/mL (Pseudomonas aeruginosa [16])	zone of inhibition at 2500 µg/mL (Bacillus subtilis [17])	zone of inhibition at 1000 µg/mL (Escherichia coli [18])	zone of inhibition at 5000 µg/mL (Aspergillus fumigatus [19])	zone of inhibition at 2500 µg/mL [20]	also measured
OC1COc2ccccc2/C=N\n2c(nnc2-c2cccnc2)SCCCSc2nnc(-c3cccnc3)n2/N=C\c2ccccc2OC1	1 mm	0 mm	0 mm	6 mm	0 mm	0 mm	0 mm	1 mm	0 mm	0 mm	0 mm	0 mm	1 mm	0 mm	0 mm	0 mm	1 mm	0 mm	0 mm	1 mm	zone of inhibition at 1000 µg/mL (Bacillus subtilis [21]): 1 mm; zone of inhibition at 2500 µg/mL (Candida albicans [22]): 1 mm; zone of inhibition at 5000 µg/mL (Escherichia coli [23]): 0 mm; zone of inhibition at 5000 µg/mL (Penicillium italicum [24]): 1 mm
Nn1c(SCCSc2nnc(-c3cccnc3)n2N)nnc1-c1cccnc1	1 mm	0 mm	0 mm	0 mm	0 mm	0 mm	0 mm	0 mm	1 mm	0 mm	0 mm	1 mm	1 mm	0 mm	0 mm	0 mm	0 mm	0 mm	0 mm	0 mm	zone of inhibition at 1000 µg/mL (Bacillus subtilis [21]): 0 mm; zone of inhibition at 2500 µg/mL (Candida albicans [22]): 1 mm; zone of inhibition at 5000 µg/mL (Escherichia coli [23]): 1 mm; zone of inhibition at 5000 µg/mL (Penicillium italicum [24]): 1 mm
OC1COc2ccccc2/C=N\n2c(nnc2-c2cccnc2)SCCCCSc2nnc(-c3cccnc3)n2/N=C\c2ccccc2OC1	0 mm	0 mm	0 mm	1 mm	0 mm	0 mm	0 mm	0 mm	1 mm	0 mm	0 mm	0 mm	0 mm	0 mm	0 mm	0 mm	1 mm	0 mm	0 mm	0 mm	zone of inhibition at 1000 µg/mL (Bacillus subtilis [21]): 1 mm; zone of inhibition at 2500 µg/mL (Candida albicans [22]): 0 mm; zone of inhibition at 5000 µg/mL (Escherichia coli [23]): 0 mm; zone of inhibition at 5000 µg/mL (Penicillium italicum [24]): 0 mm
Nn1c(SCCCCSc2nnc(-c3cccnc3)n2N)nnc1-c1cccnc1	0 mm	0 mm	1 mm	1 mm	1 mm	0 mm	0 mm	1 mm	1 mm	0 mm	0 mm	0 mm	0 mm	0 mm	0 mm	0 mm	1 mm	0 mm	0 mm	1 mm	zone of inhibition at 1000 µg/mL (Bacillus subtilis [21]): 0 mm; zone of inhibition at 2500 µg/mL (Candida albicans [22]): 0 mm; zone of inhibition at 5000 µg/mL (Escherichia coli [23]): 0 mm; zone of inhibition at 5000 µg/mL (Penicillium italicum [24]): 0 mm
Oc1ccccc1/C=N\n1c(SCCSc2nnc(-c3cccnc3)n2/N=C\c2ccccc2O)nnc1-c1cccnc1	0 mm	0 mm	0 mm	1 mm	0 mm	0 mm	0 mm	1 mm	0 mm	0 mm	0 mm	0 mm	0 mm	0 mm	0 mm	0 mm	0 mm	0 mm	0 mm	1 mm	zone of inhibition at 1000 µg/mL (Bacillus subtilis [21]): 0 mm; zone of inhibition at 2500 µg/mL (Candida albicans [22]): 0 mm; zone of inhibition at 5000 µg/mL (Escherichia coli [23]): 0 mm; zone of inhibition at 5000 µg/mL (Penicillium italicum [24]): 1 mm
O=C(N[C@H](CO)[C@H](O)c1ccc([N+](=O)[O-])cc1)C(Cl)Cl [CHLORAMPHENICOL]	6 mm	6 mm	6 mm	10 mm	10 mm	10 mm	6 mm	10 mm	6 mm	6 mm	6 mm	6 mm	10 mm	6 mm	10 mm	10 mm	10 mm	6 mm	10 mm	10 mm	zone of inhibition at 1000 µg/mL (Bacillus subtilis [21]): 6 mm; zone of inhibition at 2500 µg/mL (Candida albicans [22]): 6 mm; zone of inhibition at 5000 µg/mL (Escherichia coli [23]): 6 mm; zone of inhibition at 5000 µg/mL (Penicillium italicum [24]): 10 mm
Nn1c(-c2cccnc2)n[nH]c1=S	0 mm	0 mm	0 mm	0 mm	0 mm	0 mm	0 mm	0 mm	0 mm	0 mm	0 mm	0 mm	0 mm	0 mm	0 mm	0 mm	0 mm	0 mm	0 mm	0 mm	zone of inhibition at 1000 µg/mL (Bacillus subtilis [21]): 0 mm; zone of inhibition at 2500 µg/mL (Candida albicans [22]): 0 mm; zone of inhibition at 5000 µg/mL (Escherichia coli [23]): 1 mm; zone of inhibition at 5000 µg/mL (Penicillium italicum [24]): 1 mm
